In one experiment the test system is A549. Nature of the experiment: Cytotoxicity against human A549 cells assessed as cell growth inhibition after 72 hrs by MTT assay. The following applies: A549, 72 h. The format is functional, cell-based. A digest of the protocol:
(§1)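 MTT growth assay in human cancer lines (MCF-7, HepG2, BGC-823, HeLa, A549), 72 h after treatment; 5-fluorouracil as reference. IC50 (μg/mL) taken as concentration giving 50% growth inhibition versus untreated control.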
A general note: Tetrazolium assays rely on reduction of a dye to a coloured formazan, in cell work by metabolically active cells.

The subject of experiment [1] is HepG2. Kind of experiment: Cell cycle arrest in human HepG2 cells assessed as accumulation at G1 phase at 0.55 ug/ml after 48 hrs by propidium iodide staining based flow cytometry (reference value: 57.68 %). The format is functional.
Another experiment concerns HeLa. Kind of experiment: Cytotoxicity against human HeLa cells assessed as cell growth inhibition after 72 hrs by MTT assay. The format is functional, cell-based. A digest of the protocol: as §1
Experiment [2] relates to HepG2. Kind of experiment: Cell cycle arrest in human HepG2 cells assessed as accumulation at S phase at 1.1 ug/ml after 48 hrs by propidium iodide staining based flow cytometry (reference value: 35.42 %). The format is functional. (In general: In flow cytometry, cells or beads pass a laser one at a time.)
The test system of a further experiment is MCF7. Kind of experiment: Cytotoxicity against human MCF7 cells assessed as cell growth inhibition after 72 hrs by MTT assay. The following applies: MCF7, 72 h. The format is functional, cell-based. A digest of the protocol:
as §1

Experiment [3] relates to HepG2. Nature of the experiment: Cell cycle arrest in human HepG2 cells assessed as accumulation at sub-G1 phase at 1.1 ug/ml after 48 hrs by propidium iodide staining based flow cytometry relative to control. The format is functional.
Experiment [4] deals with HepG2. Nature of the experiment: Induction of apoptosis in human HepG2 cells assessed as early apoptotic cells at 1.1 ug/ml after 24 to 48 hrs by Annexin V-FITC/propidium iodide staining based flow cytometry (reference value: 2.5 %). The format is functional.
Experiment [5] concerns HepG2. Kind of experiment: Cell cycle arrest in human HepG2 cells assessed as accumulation at sub-G1 phase at 0.55 ug/ml after 48 hrs by propidium iodide staining based flow cytometry relative to control. The format is functional.
Experiment [6] relates to HepG2. Nature of the experiment: Cell cycle arrest in human HepG2 cells assessed as accumulation at G2 phase at 0.55 ug/ml after 48 hrs by propidium iodide staining based flow cytometry (reference value: 6.89 %). The format is functional.
Experiment [7] deals with HepG2. Nature of the experiment: Cell cycle arrest in human HepG2 cells assessed as accumulation at G1 phase at 1.1 ug/ml after 48 hrs by propidium iodide staining based flow cytometry (reference value: 57.68 %). The format is functional.
Experiment [8] concerns HepG2. Nature of the experiment: Cytotoxicity against human HepG2 cells assessed as cell growth inhibition at 20 ug/ml after 72 hrs by MTT assay. The format is functional. As to conditions: HepG2, 72 h, read-out: GI.
For experiment [9], the system named is HepG2. Nature of the experiment: Induction of apoptosis in human HepG2 cells assessed as early apoptotic cells at 0.55 ug/ml after 24 to 48 hrs by Annexin V-FITC/propidium iodide staining based flow cytometry (reference value: 2.5 %). The format is functional.
Experiment [10] deals with HepG2. Kind of experiment: Induction of apoptosis in human HepG2 cells assessed as necrotic cells at 0.55 ug/ml after 24 to 48 hrs by Annexin V-FITC/propidium iodide staining based flow cytometry (reference value: 1.8 %). The format is functional.
The test system of experiment [11] is HepG2. Nature of the experiment: Cell cycle arrest in human HepG2 cells assessed as accumulation at S phase after 48 hrs by propidium iodide staining based flow cytometry. The format is functional.
Experiment [12] has as its system HepG2. Kind of experiment: Induction of apoptosis in human HepG2 cells assessed as necrotic cells at 1.1 ug/ml after 24 to 48 hrs by Annexin V-FITC/propidium iodide staining based flow cytometry (reference value: 1.8 %). The format is functional.
In experiment [13] the test system is HepG2. Kind of experiment: Cytotoxicity against human HepG2 cells assessed as cell growth inhibition after 72 hrs by MTT assay. As to conditions: HepG2, 72 h. The format is functional, cell-based. A digest of the protocol:
as §1

The test system of experiment [14] is HepG2. Kind of experiment: Induction of apoptosis in human HepG2 cells assessed as viable cells at 0.55 ug/ml after 24 to 48 hrs by Annexin V-FITC/propidium iodide staining based flow cytometry (reference value: 95.6 %). The format is functional. As to conditions: read-out: Activity.
Experiment [15] concerns HepG2. Nature of the experiment: Induction of apoptosis in human HepG2 cells assessed as late apoptotic cells at 1.1 ug/ml after 24 to 48 hrs by Annexin V-FITC/propidium iodide staining based flow cytometry (reference value: 0.1 %). The format is functional.
Experiment [16] relates to HepG2. Kind of experiment: Induction of apoptosis in human HepG2 cells assessed as late apoptotic cells at 0.55 ug/ml after 24 to 48 hrs by Annexin V-FITC/propidium iodide staining based flow cytometry (reference value: 0.1 %). The format is functional.
Experiment [17] concerns HepG2. Nature of the experiment: Cell cycle arrest in human HepG2 cells assessed as accumulation at G2 phase at 1.1 ug/ml after 48 hrs by propidium iodide staining based flow cytometry (reference value: 6.89 %). The format is functional.
Experiment [18] is described as follows: Cytotoxicity against human HL7702 cells assessed as cell growth inhibition after 72 hrs by MTT assay. The following applies: L02, 72 h. The format is cell-based.
The test system of experiment [19] is HepG2. Nature of the experiment: Induction of apoptosis in human HepG2 cells assessed as viable cells at 1.1 ug/ml after 24 to 48 hrs by Annexin V-FITC/propidium iodide staining based flow cytometry (reference value: 95.6 %). The format is functional. The following applies: read-out: Activity.
Experiment [20] deals with HepG2. Kind of experiment: Cell cycle arrest in human HepG2 cells assessed as accumulation at S phase at 0.55 ug/ml after 48 hrs by propidium iodide staining based flow cytometry (reference value: 35.42 %). The format is functional.
Experiment [21] in a line: Cytotoxicity against human BCG823 cells assessed as cell growth inhibition after 72 hrs by MTT assay. The format is functional, cell-based. The following applies: BCG823, 72 h. A digest of the protocol:
as §1

Converted amounts (≈) assume the structure as drawn.

One may read the IC50 as the concentration needed to halve the response being measured. For `Cc1nc(N(C)C(=O)NC(=O)c2c(F)cccc2F)sc1C(=O)N/N=C/c1ccccc1C(F)(F)F`, the IC50 in the experiment on A549 came out at 5.43 µg/mL (≈ 10.3 µM); with HeLa, 6.51 µg/mL (≈ 12.4 µM); with MCF7 it was 7.34 µg/mL (≈ 14 µM); in the experiment with HepG2 [13] it was 1.11 µg/mL (≈ 2.11 µM); in experiment [18], 9.43 µg/mL (≈ 17.9 µM); in experiment [21], 7.88 µg/mL (≈ 15 µM). The Activity was found to be 41.02% with HepG2 [1]; 88.17% in the experiment on HepG2 [2]; 66.72% in the experiment with HepG2 [3]; 16.5% with HepG2 [4]; 34.5% in the experiment with HepG2 [5]; 2.11% in the experiment with HepG2 [6]. The Activity is 11.83% in the experiment on HepG2 [7]; 7% with HepG2 [9]; 1.4% in the experiment on HepG2 [10]; “Dose-dependent effect” in the experiment on HepG2 [11]; 2.3% in the experiment on HepG2 [12]; 0.3% in the experiment with HepG2 [15]. Moreover, the results for the Activity in the experiment on HepG2 [16], with HepG2 [17] and in the experiment with HepG2 [20] were 0.4%, 0% and 56.87%, respectively. Also, the inhibition of growth at 20 µg/mL with HepG2 [8] came to 90%. Moreover, the viability at 0.55 µg/mL in the experiment with HepG2 [14] was 91.2%. In addition, the viability at 1.1 µg/mL with HepG2 [19] was determined as 80.9%.
